The target in assay [1] is T1, Tyrosine-protein kinase JAK2 (Homo sapiens, UniProt O60674). As to the kind of experiment: Inhibition of N-terminal His-tagged human JAK2 catalytic domain (826 to 1132 resiudes) expressed in baculovirus expression system at 100 nM using FAM-labeled peptide as substrate preincubated for 10 mins followed by substrate addition measured after 1 hr in presence of ATP by mobility shift assay relative to control. In short, it runs like this:
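Single-concentration (100 nM) percent inhibition in the mobility-shift JAK2 assay. Enzyme was preincubated with compound for 10 min at room temperature in HEPES pH 7.5/Brij-35 buffer. FAM-peptide and ATP were then added and the reaction run for 1 h at 28 °C before EDTA stop. Inhibition = (max−conversion)/(max−min)×100. Each compound was tested at least twice and the values averaged.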

Another assay has as its system HEL. As to the kind of experiment: Antiproliferative activity against human HEL cells assessed as growth inhibition after 72 hrs by CCK-8 assay. The assay is classed as functional. In outline:
(§1)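 CCK-8 viability readout. Cells were cultured in RPMI 1640 with 10% FBS and 1% penicillin/streptomycin and seeded at 3000 (HEL), 5000 (MV4-11) or 3000 (HL60) cells/well. Increasing compound concentrations were applied for 72 h, then CCK-8 was added for a further 3 h and absorbance read at 450 nm. Inhibition = (1−A_sample/A_control)×100, normalized to DMSO controls. Value is the mean of three independent measurements, obtained by curve fitting.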

In the next assay the test system is MV4-11. Nature of the assay: Antiproliferative activity against human MV4-11 cells assessed as growth inhibition after 72 hrs by CCK-8 assay. Format: functional. As to conditions: MV4-11, 72 h. In outline:
as §1

In a further assay the test system is HL-60. As to the kind of experiment: Antiproliferative activity against human HL60 cells assessed as growth inhibition after 72 hrs by CCK-8 assay. Format: functional. As to conditions: HL-60, 72 h. In outline:
as §1

Assay [2] concerns the target T1, Tyrosine-protein kinase JAK2. Nature of the assay: Inhibition of N-terminal His-tagged human JAK2 catalytic domain (826 to 1132 resiudes) expressed in baculovirus expression system using FAM-labeled peptide as substrate preincubated for 10 mins followed by substrate addition measured after 1 hr in presence of ATP by mobility shift assay. In outline:
(§2)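 Caliper mobility-shift assay with recombinant kinase in 50 mM HEPES pH 7.5, 0.0015% Brij-35. Compound was diluted from DMSO and preincubated with enzyme for 10 min at room temperature. FAM-labeled peptide plus ATP was then added and the reaction run for 1 h at 28 °C. It was stopped with an EDTA (50 mM) buffer. Conversion gave percent inhibition relative to max/min controls, and IC50 came from a four-parameter Hill fit. Duplicate wells were used.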

Assay [3] deals with T2, Receptor-type tyrosine-protein kinase FLT3 (Homo sapiens, UniProt P36888).
T2 sequence (P36888 whole entry): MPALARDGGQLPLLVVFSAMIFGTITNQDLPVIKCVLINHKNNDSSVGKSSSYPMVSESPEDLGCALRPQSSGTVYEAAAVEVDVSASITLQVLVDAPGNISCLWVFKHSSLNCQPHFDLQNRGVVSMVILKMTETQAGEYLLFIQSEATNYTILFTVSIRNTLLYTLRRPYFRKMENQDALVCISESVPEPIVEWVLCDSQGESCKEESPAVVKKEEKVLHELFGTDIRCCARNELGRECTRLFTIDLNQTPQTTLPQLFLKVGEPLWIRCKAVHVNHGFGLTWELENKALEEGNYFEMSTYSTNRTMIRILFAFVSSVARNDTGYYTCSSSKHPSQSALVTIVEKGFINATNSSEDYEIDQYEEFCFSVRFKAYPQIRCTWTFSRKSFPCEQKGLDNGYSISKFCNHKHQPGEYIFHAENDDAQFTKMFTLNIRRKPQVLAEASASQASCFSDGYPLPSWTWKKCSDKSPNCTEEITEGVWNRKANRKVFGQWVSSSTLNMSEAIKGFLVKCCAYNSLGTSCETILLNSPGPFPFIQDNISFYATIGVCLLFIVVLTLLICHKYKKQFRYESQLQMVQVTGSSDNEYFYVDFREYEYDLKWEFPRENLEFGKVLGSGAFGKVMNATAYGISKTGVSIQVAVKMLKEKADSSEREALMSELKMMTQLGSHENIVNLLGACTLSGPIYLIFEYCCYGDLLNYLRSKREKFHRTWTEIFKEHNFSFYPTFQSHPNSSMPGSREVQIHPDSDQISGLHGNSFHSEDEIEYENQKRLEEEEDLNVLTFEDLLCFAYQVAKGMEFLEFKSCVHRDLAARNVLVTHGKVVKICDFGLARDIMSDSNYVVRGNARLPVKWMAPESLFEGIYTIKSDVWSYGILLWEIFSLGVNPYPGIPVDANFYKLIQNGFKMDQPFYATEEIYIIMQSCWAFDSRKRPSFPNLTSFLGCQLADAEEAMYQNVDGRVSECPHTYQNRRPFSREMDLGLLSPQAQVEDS
Nature of the assay: Inhibition of N-terminal GST-tagged human FLT3 cytoplasmic domain (564 to 993 residues) expressed in baculovirus expression system musing FAM-labeled peptide as substrate preincubated for 10 mins followed by substrate addition measured after 1 hr in presence of ATP by mobility shift assay. In outline: as §2

For assay [4], the target named is Receptor-type tyrosine-protein kinase FLT3 (Homo sapiens) (UniProt P36888). To be noted: at 100 nM.

Some results are limits rather than exact numbers.

T1 sequence (O60674 whole entry, the tested form may be a part): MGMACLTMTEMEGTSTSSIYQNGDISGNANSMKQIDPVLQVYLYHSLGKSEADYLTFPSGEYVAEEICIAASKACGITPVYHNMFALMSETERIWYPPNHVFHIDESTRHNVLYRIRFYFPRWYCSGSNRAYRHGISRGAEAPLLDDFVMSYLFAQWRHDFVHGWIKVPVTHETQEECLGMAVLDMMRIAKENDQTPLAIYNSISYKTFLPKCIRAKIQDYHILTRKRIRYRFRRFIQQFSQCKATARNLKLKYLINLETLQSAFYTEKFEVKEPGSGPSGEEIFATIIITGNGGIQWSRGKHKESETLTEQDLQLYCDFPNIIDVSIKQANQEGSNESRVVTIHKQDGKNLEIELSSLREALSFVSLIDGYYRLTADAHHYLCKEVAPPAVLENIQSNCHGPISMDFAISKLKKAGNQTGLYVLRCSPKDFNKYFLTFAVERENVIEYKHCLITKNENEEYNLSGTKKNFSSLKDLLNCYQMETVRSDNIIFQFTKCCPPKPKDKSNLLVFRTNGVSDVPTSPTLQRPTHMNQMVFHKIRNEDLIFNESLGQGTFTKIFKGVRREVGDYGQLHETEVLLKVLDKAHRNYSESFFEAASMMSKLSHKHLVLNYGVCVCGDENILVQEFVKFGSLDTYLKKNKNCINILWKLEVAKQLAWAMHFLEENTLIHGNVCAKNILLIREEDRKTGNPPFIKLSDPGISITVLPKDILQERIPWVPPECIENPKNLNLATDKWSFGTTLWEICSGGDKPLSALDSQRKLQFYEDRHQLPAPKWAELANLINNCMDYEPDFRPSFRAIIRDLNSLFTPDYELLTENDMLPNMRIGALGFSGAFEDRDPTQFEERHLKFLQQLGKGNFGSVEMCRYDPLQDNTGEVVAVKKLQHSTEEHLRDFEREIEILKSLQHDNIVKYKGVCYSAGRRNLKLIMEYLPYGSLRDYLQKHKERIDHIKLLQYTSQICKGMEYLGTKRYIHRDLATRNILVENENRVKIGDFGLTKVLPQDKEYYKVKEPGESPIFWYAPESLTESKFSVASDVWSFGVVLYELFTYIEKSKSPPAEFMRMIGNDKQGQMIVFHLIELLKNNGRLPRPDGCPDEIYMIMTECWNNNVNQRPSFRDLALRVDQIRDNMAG

Regarding `NC(=O)c1ccc(NC(=O)N2CCN(c3ccnc(Nc4ccc(N5CCOCC5)cc4)n3)CC2)cc1`, the inhibition in assay [1] is 86.3%; in assay [4], 81.1%. Besides, the GI50 with HEL, in the assay on MV4-11 and in the assay on HL-60 was greater than 50 µM in each case. The IC50 in assay [2] came out at 0.011 µM; in assay [3], 0.021 µM.
In the case of `CC(=O)c1ccc(NC(=O)N2CCN(c3ccnc(Nc4ccc(N5CCN(C)CC5)cc4)n3)CC2)cc1`, the inhibition in assay [1] is 80.8%; in assay [4] it was 87.5%. The GI50 worked out at 14.1 µM with HEL, 32 µM in the assay with MV4-11 and 46.4 µM in the assay on HL-60. In addition, the figures for the IC50 in assay [2] and in assay [3] were 0.0138 µM and 0.012 µM, respectively.

Source of the values: ChEMBL document CHEMBL4359878, “Discovery of 4-piperazinyl-2-aminopyrimidine derivatives as dual inhibitors of JAK2 and FLT3” (Eur J Med Chem, 2019).
